ChEMBL document CHEMBL1154842, “Synthesis, radiolabeling, and biological evaluation of (R)- and (S)-2-amino-3-[(18)F]fluoro-2-methylpropanoic acid (FAMP) and (R)- and (S)-3-[(18)F]fluoro-2-methyl-2-N-(methylamino)propanoic acid (NMeFAMP) as potential PET radioligands for imaging brain tumors” (J Med Chem, 2010)

Assays:
9L [1] = assay: Cellular uptake in rat 9L cells assessed as inhibition of uptake at 5 uCi measured […] by gamma counting in presence of system L transport inhibitor BCH relative to control; type: ADME, cell-based; design: scale not given: the % may be the effect or the level left
How it was run: (§1)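 9L rat gliosarcoma cells, grown in DMEM with 10% FCS, were trypsinised and washed in HBSS. About 5×10^5 cells were incubated with 5 μCi tracer in amino-acid-free HBSS for 30 min at 37 °C, with or without 10 mM final BCH, MeAIB or ACS (3.3 mM each Ala/Cys/Ser). Cells were washed cold, gamma-counted and decay-corrected. Inhibition is percent of control; triplicates, one-way ANOVA.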

9L [2] = assay: Cellular uptake in rat 9L cells assessed as inhibition of uptake at 5 uCi measured […] by gamma counting in presence of system A transport inhibitor MeAIB relative to control; type: ADME, cell-based; design: scale not given: the % may be the effect or the level left; how it was run: as §1
9L [3] = assay: Cellular uptake in rat 9L cells at 5 uCi measured […] by gamma counting in presence of system L transport inhibitor BCH; type: ADME, cell-based
How it was run: (§2)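 9L rat gliosarcoma cells (DMEM, 10% FCS, 37 °C, 5% CO2) were trypsinised and washed in HBSS. About 5×10^5 cells took up 5 μCi tracer for 30 min in 0.1 mL amino acid-free HBSS, with inhibitor at 10 mM final (ACS: 3.3 mM each of alanine, cysteine, serine). Cells were spun and rinsed twice with ice-cold HBSS, then gamma counted with decay correction. Triplicates; uptake is % ID per 5×10^5 cells.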

9L [4] = assay: Cellular uptake in rat 9L cells at 5 uCi measured […] by gamma counting; type: ADME, cell-based
How it was run: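 9L rat gliosarcoma cells, grown in DMEM with 10% FCS, were trypsinised and washed in HBSS. About 5×10^5 cells were exposed to 5 μCi tracer in amino-acid-free HBSS for 30 min at 37 °C, 5% CO2, then centrifuged and rinsed twice with ice-cold HBSS. Cells were gamma-counted and decay-corrected, with uptake reported as % of initial dose per 5×10^5 cells ± SD, n=3.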

9L [5] = assay: Cellular uptake in rat 9L cells assessed as inhibition of uptake at 5 uCi measured […] by gamma counting in presence of system ASC transport inhibitor ACS relative to control; type: ADME, cell-based; design: scale not given: the % may be the effect or the level left; how it was run: as §1
9L [6] = assay: Cellular uptake in rat 9L cells at 5 uCi measured per 0.5 million cells by gamma counting in presence of system ASC transport inhibitor ACS
9L [7] = assay: Cellular uptake in rat 9L cells at 5 uCi measured […] by gamma counting in presence of system A transport inhibitor MeAIB; type: ADME, cell-based; how it was run: as §2
Heart [8] = assay: Biodistribution in heart of Fischer 344 rat bearing rat 9L cells at 20 uCi, iv after 60 mins; type: ADME, organism-based; conditions: in vivo, 1 h
How it was run: (§3)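 Male Fischer 344 rats (200–250 g) carrying intracranial 9L gliosarcoma (5×10^4 cells implanted stereotactically, 10–12 days growth), under ketamine:xylazine anaesthesia. About 20 μCi tracer in 0.5 mL sterile saline given via tail-vein catheter. Groups of 4–5 were killed by intracardiac KCl at 15 (NMeFAMP only), 30, 60 or 120 min. Tissues were weighed and gamma-counted, decay-corrected, and reported as %ID/g, mean ± SD.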

Blood [9] = assay: Biodistribution in blood of Fischer 344 rat bearing rat 9L cells at 20 uCi, iv after 30 mins; type: ADME, organism-based; conditions: in vivo, 0.5 h; how it was run: as §3
Spleen [10] = assay: Biodistribution in spleen of Fischer 344 rat bearing rat 9L cells at 20 uCi, iv after 30 mins; type: ADME, organism-based; conditions: in vivo, 0.5 h; how it was run: as §3
Muscle tissue [11] = assay: Biodistribution in muscle of Fischer 344 rat bearing rat 9L cells at 20 uCi, iv after 60 mins; type: ADME, organism-based; conditions: in vivo, 1 h; how it was run: as §3
Lung [12] = assay: Biodistribution in lung of Fischer 344 rat bearing rat 9L cells at 20 uCi, iv after 30 mins; type: ADME, organism-based; conditions: in vivo, 0.5 h; how it was run: as §3
Bone [13] = assay: Biodistribution in bone of Fischer 344 rat bearing rat 9L cells at 20 uCi, iv after 30 mins; type: ADME, organism-based, Bone element; conditions: in vivo, 0.5 h; how it was run: as §3
[14] = Biodistribution in testis of Fischer 344 rat bearing rat 9L cells at 20 uCi, iv after 120 mins; type: ADME, organism-based; conditions: in vivo, 2 h; how it was run: as §3
[15] = Biodistribution in tumor of Fischer 344 rat bearing rat 9L cells at 20 uCi, iv after 30 mins; conditions: in vivo, 0.5 h
Bone [16] = assay: Biodistribution in bone of Fischer 344 rat bearing rat 9L cells at 20 uCi, iv after 60 mins; type: ADME, organism-based, Bone element; conditions: in vivo, 1 h; how it was run: as §3
Pancreas [17] = assay: Biodistribution in pancreas of Fischer 344 rat bearing rat 9L cells at 20 uCi, iv after 60 mins; type: ADME, organism-based; conditions: in vivo, 1 h; how it was run: as §3
Pancreas [18] = assay: Biodistribution in pancreas of Fischer 344 rat bearing rat 9L cells at 20 uCi, iv after 30 mins; type: ADME, organism-based; conditions: in vivo, 0.5 h; how it was run: as §3
Brain = assay: Biodistribution in brain of Fischer 344 rat bearing rat 9L cells at 20 uCi, iv after 30 mins; conditions: in vivo, 0.5 h
Spleen [19] = assay: Biodistribution in spleen of Fischer 344 rat bearing rat 9L cells at 20 uCi, iv after 120 mins; type: ADME, organism-based; conditions: in vivo, 2 h; how it was run: as §3
[20] = Biodistribution in testis of Fischer 344 rat bearing rat 9L cells at 20 uCi, iv after 60 mins; type: ADME, organism-based; conditions: in vivo, 1 h; how it was run: as §3
[21] = Biodistribution in testis of Fischer 344 rat bearing rat 9L cells at 20 uCi, iv after 30 mins; type: ADME, organism-based; conditions: in vivo, 0.5 h; how it was run: as §3
Spleen [22] = assay: Biodistribution in spleen of Fischer 344 rat bearing rat 9L cells at 20 uCi, iv after 60 mins; type: ADME, organism-based; conditions: in vivo, 1 h; how it was run: as §3
Bone [23] = assay: Biodistribution in bone of Fischer 344 rat bearing rat 9L cells at 20 uCi, iv after 120 mins; type: ADME, organism-based, Bone element; conditions: in vivo, 2 h; how it was run: as §3
[24] = Biodistribution in tumor of Fischer 344 rat bearing rat 9L cells at 20 uCi, iv after 30 mins; type: ADME, organism-based, Neoplasm; conditions: in vivo, 0.5 h; how it was run: as §3
Liver [25] = assay: Biodistribution in liver of Fischer 344 rat bearing rat 9L cells at 20 uCi, iv after 60 mins; type: ADME, organism-based; conditions: in vivo, 1 h; how it was run: as §3
Muscle tissue [26] = assay: Biodistribution in muscle of Fischer 344 rat bearing rat 9L cells at 20 uCi, iv after 120 mins; type: ADME, organism-based; conditions: in vivo, 2 h; how it was run: as §3
[27] = rat, in vivo, iv, 1 h
Heart [28] = assay: Biodistribution in heart of Fischer 344 rat bearing rat 9L cells at 20 uCi, iv after 30 mins; type: ADME, organism-based; conditions: in vivo, 0.5 h; how it was run: as §3
Lung [29] = assay: Biodistribution in lung of Fischer 344 rat bearing rat 9L cells at 20 uCi, iv after 60 mins; type: ADME, organism-based; conditions: in vivo, 1 h; how it was run: as §3
Muscle tissue [30] = assay: Biodistribution in muscle of Fischer 344 rat bearing rat 9L cells at 20 uCi, iv after 30 mins; type: ADME, organism-based; conditions: in vivo, 0.5 h; how it was run: as §3
Liver [31] = assay: Biodistribution in liver of Fischer 344 rat bearing rat 9L cells at 20 uCi, iv after 120 mins; type: ADME, organism-based; conditions: in vivo, 2 h; how it was run: as §3
Liver [32] = assay: Biodistribution in liver of Fischer 344 rat bearing rat 9L cells at 20 uCi, iv after 30 mins; type: ADME, organism-based; conditions: in vivo, 0.5 h; how it was run: as §3
Blood [33] = assay: Biodistribution in blood of Fischer 344 rat bearing rat 9L cells at 20 uCi, iv after 60 mins; type: ADME, organism-based; conditions: in vivo, 1 h; how it was run: as §3
[34] = Ratio of drug level from tumor to brain of Fischer 344 rat bearing rat 9L cells at 20 uCi, iv after 60 mins; conditions: in vivo, 1 h
Kidney [35] = assay: Biodistribution in kidney of Fischer 344 rat bearing rat 9L cells at 20 uCi, iv after 120 mins; type: ADME, organism-based; conditions: in vivo, 2 h; how it was run: as §3
Lung [36] = assay: Biodistribution in lung of Fischer 344 rat bearing rat 9L cells at 20 uCi, iv after 120 mins; type: ADME, organism-based; conditions: in vivo, 2 h; how it was run: as §3
Blood [37] = assay: Biodistribution in blood of Fischer 344 rat bearing rat 9L cells at 20 uCi, iv after 120 mins; type: ADME, organism-based; conditions: in vivo, 2 h; how it was run: as §3
Heart [38] = assay: Biodistribution in heart of Fischer 344 rat bearing rat 9L cells at 20 uCi, iv after 120 mins; type: ADME, organism-based; conditions: in vivo, 2 h; how it was run: as §3
[39] = rat, in vivo, iv, 1 h; remark: listed apart in the source
[40] = Ratio of drug level from tumor to brain of Fischer 344 rat bearing rat 9L cells at 20 uCi, iv after 120 mins; type: ADME, organism-based; conditions: in vivo, 2 h
Kidney [41] = assay: Biodistribution in kidney of Fischer 344 rat bearing rat 9L cells at 20 uCi, iv after 60 mins; type: ADME, organism-based; conditions: in vivo, 1 h; how it was run: as §3
Pancreas [42] = assay: Biodistribution in pancreas of Fischer 344 rat bearing rat 9L cells at 20 uCi, iv after 120 mins; type: ADME, organism-based; conditions: in vivo, 2 h; how it was run: as §3
Kidney [43] = assay: Biodistribution in kidney of Fischer 344 rat bearing rat 9L cells at 20 uCi, iv after 30 mins; type: ADME, organism-based; conditions: in vivo, 0.5 h; how it was run: as §3

## C[C@](N)(CF)C(=O)O.Cl
9L [1]
  Activity: 67%
9L [2]
  Activity: 58%
9L [3]
  Drug uptake: 4.27 %ID
9L [4]
  Drug uptake: 13.06 %ID
9L [5]
  Activity: 87%
9L [6]
  Drug uptake: 1.7 %ID
9L [7]
  Drug uptake: 5.51 %ID

## C[C@@](N)(C[18F])C(=O)O.Cl
Heart [8]
  Drug uptake: 0.41 % ID/g
Blood [9]
  Drug uptake: 0.58 % ID/g
Spleen [10]
  Drug uptake: 0.73 % ID/g
Muscle tissue [11]
  Drug uptake: 0.37 % ID/g
Lung [12]
  Drug uptake: 0.67 % ID/g
Bone [13]
  Drug uptake: 0.3 % ID/g
[14]
  Drug uptake: 0.17 % ID/g
[15]
  Drug uptake: 1.38 % ID/g
Bone [16]
  Drug uptake: 0.3 % ID/g
Pancreas [17]
  Drug uptake: 3.91 % ID/g
Pancreas [18]
  Drug uptake: 3.75 % ID/g
Brain
  Drug uptake: 0.07 % ID/g
Spleen [19]
  Drug uptake: 0.51 % ID/g
[20]
  Drug uptake: 0.16 % ID/g
[21]
  Drug uptake: 0.19 % ID/g
Spleen [22]
  Drug uptake: 0.62 % ID/g
Bone [23]
  Drug uptake: 0.31 % ID/g
[24]
  Ratio: 21.1
Liver [25]
  Drug uptake: 0.54 % ID/g
Muscle tissue [26]
  Drug uptake: 0.36 % ID/g
[27]
  Drug uptake: 1.82 % ID/g
Heart [28]
  Drug uptake: 0.43 % ID/g
Lung [29]
  Drug uptake: 0.47 % ID/g
Muscle tissue [30]
  Drug uptake: 0.47 % ID/g
Liver [31]
  Drug uptake: 0.42 % ID/g
Liver [32]
  Drug uptake: 0.61 % ID/g
Blood [33]
  Drug uptake: 0.4 % ID/g
[34]
  Ratio: 30.9
Kidney [35]
  Drug uptake: 6.88 % ID/g
Lung [36]
  Drug uptake: 0.36 % ID/g
Blood [37]
  Drug uptake: 0.32 % ID/g
Heart [38]
  Drug uptake: 0.34 % ID/g
[39]
  Drug uptake: 0.06 % ID/g
[40]
  Ratio: 27.7
Kidney [41]
  Drug uptake: 7.62 % ID/g
Pancreas [42]
  Drug uptake: 2.79 % ID/g
Kidney [43]
  Drug uptake: 8.71 % ID/g

## C[C@@](N)(CF)C(=O)O.Cl
9L [1]
  Activity: 75%
9L [2]
  Activity: 31%
9L [3]
  Drug uptake: 1.21 %ID
9L [4]
  Drug uptake: 4.77 %ID
9L [5]
  Activity: 72%
9L [6]
  Drug uptake: 1.33 %ID
9L [7]
  Drug uptake: 3.29 %ID

## CN[C@@](C)(CF)C(=O)O.Cl
9L [1]
  Activity: 54%
9L [2]
  Activity: 92%
9L [3]
  Drug uptake: 3.26 %ID
9L [4]
  Drug uptake: 7.08 %ID
9L [5]
  Activity: 89%
9L [6]
  Drug uptake: 0.75 %ID
9L [7]
  Drug uptake: 0.6 %ID
